{"source": "PubChem BioAssay AID743238", "about": "(Broad Institute, 2013)", "note": "The whole screen tested about 360,000 compounds, of which about 200 (0.056%) were called active. This is one part of a sample in which actives are shown more often than they occur.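 The calls were made as follows: active = mean normalized replicate activation at least 10% and every replicate at or above 10%; inconclusive = only one of the two criteria met; inactive = mean below 10% and not all replicates reach 10%.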"}
{"experiment": "Xi reactivation inducers in mouse fibroblasts – imaging, XiGFP fibroblasts, GFP high-content imaging, set 2, primary screen (AID 743238);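 also: 0% = median of on-plate neutral control wells and 100% = ellipticine 6 µM median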", "details": "% GFP-positive cells imaging, 3 d, at 7.58 µM, hits give high values, cells co-treated with 5-aza-dC sensitizer, scaled so ellipticine positive control = 100%", "procedure,_shortened": "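System: 68-5-11 XiGFP fibroblast line | Buffer or medium: DMEM containing 5-aza-dC | Compound: Single point | Times: Compounds 3 days, fix/stain 15 min at room temperature | Benchmarks: Positive control ellipticine, 6 µM final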"}
{"smiles": "COc1ccc(NC(=O)Nc2ccc3c(c2)C(=O)N([C@@H](C)CO)C[C@@H](C)[C@@H](CN(C)C(=O)CCCN(C)C)OCCCC[C@@H](C)O3)cc1", "activation": "0.0725% (inactive)"}
{"smiles": "COc1ccc2c3c(n(C)c2c1)[C@H](CO)N(CC1CCOCC1)CC31CCN(C(C)=O)CC1", "activation": "0.008% (inactive)"}
{"smiles": "CCC(=O)N1CC(=O)N2[C@@H](CO)[C@@H](c3ccc(C#CC4CCCC4)cc3)[C@@H]2C1", "activation": "-0.0225% (inactive)"}
{"smiles": "O=C(C[C@@H]1C=C[C@H](NC(=O)C2CCC2)[C@@H](CO)O1)NCC1CC1", "activation": "0.225% (inactive)"}
{"smiles": "Cc1ccc(S(=O)(=O)N(C)C[C@@H]2Oc3c(NC(=O)Nc4c(C)noc4C)cccc3C(=O)N([C@@H](C)CO)C[C@@H]2C)cc1", "activation": "-0.145% (inactive)"}
{"smiles": "COc1ccccc1NC(=O)N1CC(=O)N2[C@H](CO)[C@@H](c3ccc(C#Cc4ccc(F)cc4)cc3)[C@H]2C1", "activation": "-0.0395% (inactive)"}
{"smiles": "O=S(=O)(NC1CC1)c1ccc2c3c(cccc13)CC2", "activation": "0.001% (inactive)"}
{"smiles": "Cc1c(/C=N\\NC(=O)c2cc3ccccc3o2)c2ccccc2n1C", "activation": "16.6% (active)"}
{"smiles": "CNC(=O)C[C@H]1CC[C@@H]2[C@H](COc3ccc(NC(=O)Nc4cccc(F)c4)cc3C(=O)N2C)O1", "activation": "0.022% (inactive)"}
{"smiles": "CCNC(=O)C[C@@H]1C=C[C@@H](NC(=O)C2CCOCC2)[C@@H](CO)O1", "activation": "0.276% (inactive)"}
{"smiles": "COc1ccc(S(=O)(=O)Nc2cccc3c2O[C@H](CN(C)C(=O)Nc2cccc4ccccc24)[C@H](C)CN([C@@H](C)CO)C3=O)cc1", "activation": "-0.983% (inactive)"}
{"smiles": "C[C@H]1CN([C@@H](C)CO)C(=O)c2c(c3ccccc3n2C)-c2ccccc2CO[C@H]1CN(C)S(=O)(=O)c1ccc(C#N)cc1", "activation": "-1.22% (inactive)"}
{"smiles": "C[C@H]1CN([C@@H](C)CO)C(=O)c2cccc(NC(=O)CCCCCC(=O)Nc3ccccc3N)c2O[C@@H]1CN(C)C(=O)NC1CCCCC1", "activation": "-1.38% (inactive)"}
{"smiles": "CC(C)NC(=O)N1[C@H](CO)[C@@H]2c3ccccc3N(C(=O)Nc3cccc(Cl)c3)C[C@@H]21", "activation": "0.198% (inactive)"}
{"smiles": "CCCC#Cc1ccc([C@H]2[C@H]3CN(C(=O)Nc4cc(F)ccc4F)CC(=O)N3[C@H]2CO)cc1", "activation": "0.26% (inactive)"}
{"smiles": "CC(C)C#Cc1cnc2c(c1)C(=O)N([C@@H](C)CO)C[C@@H](C)[C@H](CN(C)C(=O)CCN1CCCCC1)O2", "activation": "0.409% (inactive)"}
{"smiles": "C[C@@H]1CN([C@@H](C)CO)S(=O)(=O)c2ccc(Br)cc2O[C@@H]1CN(C)C(=O)CN(C)C", "activation": "0.922% (inactive)"}
{"smiles": "CCN1/C(=C\\c2ccc3ccccc3[n+]2CC)Sc2cc(C)ccc21", "activation": "415% (active)"}
{"smiles": "CCOC(=O)c1sc2nc(C)nc(SCC(N)=O)c2c1C", "activation": "-0.02% (inactive)"}
{"smiles": "CO[C@H]1CN(C)C(=O)c2cc(NC(=O)C3CC3)ccc2OC[C@@H](C)NC[C@H]1C", "activation": "0.168% (inactive)"}
{"smiles": "C[C@@H]1CN([C@@H](C)CO)C(=O)c2cc(C#CC3CCCCC3)cnc2O[C@@H]1CN(C)Cc1cncnc1", "activation": "-1.05% (inactive)"}
{"smiles": "CN1CCN(C(=O)C[C@H]2CC[C@H]3[C@@H](COC[C@H](O)CN3CC3CCCC3)O2)CC1", "activation": "0.0235% (inactive)"}
{"smiles": "O=C(c1ccc(F)cc1)N1CC(=O)N2[C@@H](CO)[C@H](c3ccc(C4=CCCC4)cc3)[C@@H]2C1", "activation": "0.604% (inactive)"}
{"smiles": "C=C(C)C[C@H]1CCn2cc(nn2)COCCNC1=O", "activation": "0.348% (inactive)"}
{"smiles": "Cc1ccc(NC(=O)c2cc([N+](=O)[O-])ccc2Cl)c(O)c1", "activation": "0.0305% (inactive)"}
{"smiles": "COc1cccc(CNC(=O)C[C@@H]2CC[C@H]3[C@@H](COc4ccc(NC(=O)c5cccs5)cc4C(=O)N3C)O2)c1", "activation": "-0.028% (inactive)"}
{"smiles": "O=C(C[C@@H]1CC[C@@H]2[C@H](COC[C@H](O)CN2C(=O)C2CC2)O1)NCc1ccncc1", "activation": "0.085% (inactive)"}
{"smiles": "COc1ccc(N2C(=O)C3CCCN3C2c2cc(OC)c(OC)cc2OC)cc1", "note": "(configuration not stated)", "activation": "0% (inactive)"}
{"smiles": "OC[C@H]1[C@@H](c2ccc(C#Cc3ccccc3F)cc2)[C@H]2CN(CC3CCOCC3)CCCCN21", "activation": "-0.0285% (inactive)"}
{"smiles": "CCCNC(=O)N1C[C@@H](C)[C@@H](OC)CN(C)C(=O)c2ccc(NC(=O)C3CCC3)cc2OC[C@@H]1C", "activation": "-0.29% (inactive)"}
{"smiles": "COc1ccc(N2C(=O)C3CCCN3C2c2cccs2)cc1", "note": "(configuration not stated)", "activation": "-0.124% (inactive)"}
{"smiles": "Cc1cccc2cc3c(N)c(C(=O)N4CCCc5ccccc54)sc3nc12", "activation": "39.9% (active)"}
{"smiles": "COc1ccc(S(=O)(=O)N(C)C[C@@H]2Oc3ccc(NC(=O)CCN4CCOCC4)cc3CC(=O)N([C@@H](C)CO)C[C@@H]2C)cc1", "activation": "-1.18% (inactive)"}
{"smiles": "C[C@@H](NC(=O)C[C@H]1CC[C@H]2[C@H](COc3ccc(NS(=O)(=O)c4ccc(Cl)cc4)cc3C(=O)N2C)O1)c1ccccc1", "activation": "-0.013% (inactive)"}
{"smiles": "COCC#Cc1ccc([C@@H]2[C@@H](CO)N3C(=O)CN(C(=O)Nc4cc(F)ccc4F)C[C@@H]23)cc1", "activation": "0.227% (inactive)"}
{"smiles": "Cc1ccccc1-c1ccc([C@H]2[C@@H](CO)N3C(=O)CN(C(=O)c4ccncc4)C[C@@H]23)cc1", "activation": "-0.015% (inactive)"}
{"smiles": "O=C(C[C@@H]1CC[C@H]2[C@@H](COC[C@@H](O)CN2S(=O)(=O)c2cccc(F)c2)O1)NCCCN1CCOCC1", "activation": "-0.0535% (inactive)"}
{"smiles": "O=C(C[C@@H]1CC[C@@H](NS(=O)(=O)c2ccc(F)cc2)[C@H](CO)O1)NCc1ccc(Cl)c(Cl)c1", "activation": "0.0265% (inactive)"}
{"smiles": "COc1ccc2c3c(n(C)c2c1)[C@H](CO)N(C(C)=O)CC31CN(Cc2ccc(Cl)cc2)C1", "activation": "-0.0005% (inactive)"}
{"smiles": "C/C=C/c1ccc([C@H]2[C@@H](CO)N(C(=O)CC)[C@H]2CN(C)C(=O)C2CC2)cc1", "activation": "0.008% (inactive)"}
{"smiles": "O=C(C[C@@H]1C[C@H]2c3cc(NC(=O)Nc4ccccc4F)ccc3O[C@H]2[C@@H](CO)O1)NC1CCCCC1", "activation": "-0.047% (inactive)"}
{"smiles": "Cc1ccccc1-c1ccc([C@H]2[C@@H](CO)N3C(=O)CN(C(=O)c4cccnc4)C[C@@H]23)cc1", "activation": "0.209% (inactive)"}
{"smiles": "O=C1C(Cl)=C(Oc2ccccc2)C(=O)c2ccccc21", "activation": "19.2% (active)"}
{"smiles": "CO[C@@H]1CN(C)C(=O)c2ccc(NC(=O)C3CC3)cc2OC[C@H](C)N(C(=O)c2ccccc2)C[C@@H]1C", "activation": "0.643% (inactive)"}
{"smiles": "C[C@@H](NC(=O)C[C@@H]1C[C@@H]2c3cc(NC(=O)c4cccnc4)ccc3O[C@@H]2[C@H](CO)O1)c1ccccc1", "activation": "-0.0445% (inactive)"}
{"smiles": "Cc1ccc(S(=O)(=O)Nc2ccc3c(c2)C(=O)N(C)[C@@H]2CC[C@@H](CC(=O)O)O[C@H]2CO3)cc1", "activation": "0.151% (inactive)"}
{"smiles": "C[C@H](CO)N1C[C@H](C)[C@H](CN(C)C(=O)c2ccncc2)Oc2cc(C#CC3(O)CCCC3)ccc2S1(=O)=O", "activation": "0.469% (inactive)"}
{"smiles": "C[C@H](CO)N1C[C@H](C)[C@H](CN(C)S(=O)(=O)c2ccc(Cl)cc2)Oc2ccc(NC(=O)C3CCCCC3)cc2C1=O", "activation": "-0.051% (inactive)"}
{"smiles": "CC=Cc1ccc2n(c1=O)C[C@@H]1[C@@H](CO)[C@H](C(=O)NC3CCCC3)[C@H]2N1C(=O)c1cnccn1", "note": "(mixture of isomers)", "activation": "0.002% (inactive)"}
{"smiles": "COc1ccc2c3c([nH]c2c1)[C@@H](CO)N(C(=O)c1ccccc1)CC31CCN(C(=O)Nc2cccc(F)c2)CC1", "activation": "0.295% (inactive)"}
{"smiles": "CC(C)NC(=O)N(C)C[C@@H]1Oc2ncc(C#CC3CC3)cc2C(=O)N([C@@H](C)CO)C[C@H]1C", "activation": "-0.634% (inactive)"}
{"smiles": "Cc1cccc(N2CCN(C(C)C(=O)N3CCc4ccccc43)CC2)c1C", "note": "(configuration not stated)", "activation": "0.0055% (inactive)"}
{"smiles": "O=C(Nc1cccc(C(=O)O)c1)/C(=C\\c1ccccc1)NC(=O)c1ccc(Br)o1", "activation": "97.3% (active)"}
{"smiles": "Cc1noc(C)c1NC(=O)Nc1ccc2c(c1)C(=O)N([C@H](C)CO)C[C@@H](C)[C@H](CN(C)C(=O)Nc1cccc3ccccc13)OCCCC[C@@H](C)O2", "activation": "0.305% (inactive)"}
{"smiles": "CC[C@H]1CC=CC[C@@H](C)Oc2ccccc2C(=O)N(C)[C@H](Cc2ccccc2)C(=O)N1", "note": "(mixture of isomers)", "activation": "-0.034% (inactive)"}
{"smiles": "CS(=O)(=O)N1[C@H](C#N)[C@H](c2ccccc2-c2ccc(F)cc2)[C@@H]1CO", "activation": "0.0935% (inactive)"}
{"smiles": "CCC(=O)Nc1ccc2c(c1)C(=O)N(C)C[C@@H](OC)[C@@H](C)CN(C(=O)CN(C)C)[C@@H](C)CO2", "activation": "0.206% (inactive)"}
{"smiles": "Nc1c(C(=O)c2cccs2)sc2nsc(SCCN3CCCCC3)c12", "activation": "114% (active)"}
{"smiles": "CC(=O)N1[C@@H]2c3ccc(-c4ccccc4)c(=O)n3C[C@@H]2[C@@H](CO)[C@@H]1C(=O)NCc1ccccc1F", "activation": "0.21% (inactive)"}
{"smiles": "CC(C)(C)n1nc2c(c1NC(=O)c1cc3ccccc3o1)CSC2", "activation": "0% (inactive)"}
{"smiles": "C[C@@H]1CN([C@H](C)CO)C(=O)c2cccc(NS(C)(=O)=O)c2O[C@@H]1CN(C)S(=O)(=O)c1cccs1", "activation": "-1.35% (inactive)"}
{"smiles": "C[C@@H]1CCCCO[C@@H](CN(C)Cc2ccc(C(=O)Nc3ccccc3N)cc2)[C@H](C)CN([C@H](C)CO)C(=O)c2cc(N(C)C)ccc2O1", "activation": "2.13% (inactive)"}
{"smiles": "O=C(Nc1cc(F)ccc1F)N[C@H]1CC[C@H](CCn2cc(C3CCCC3)nn2)O[C@@H]1CO", "activation": "0.418% (inactive)"}
{"smiles": "OC[C@@H]1[C@@H](c2ccccc2)C2(CN(Cc3cccc(F)c3)C2)N1CC1CCCC1", "activation": "-0.0685% (inactive)"}
{"smiles": "O=C(C[C@@H]1C[C@H]2c3cc(NC(=O)NC4CCCC4)ccc3O[C@H]2[C@H](CO)O1)NCc1cc(F)ccc1F", "activation": "0.0125% (inactive)"}
{"smiles": "COc1cccc(-c2cnc3c(c2)C(=O)N([C@H](C)CO)C[C@H](C)[C@H](CN(C)Cc2ccncc2)O3)c1", "activation": "0.983% (inactive)"}
{"smiles": "O=C(C[C@H]1C=C[C@@H](NC(=O)Nc2cc(F)ccc2F)[C@@H](CO)O1)NCc1ccc2c(c1)OCO2", "activation": "0.137% (inactive)"}
{"smiles": "COc1ccc2c3c([nH]c2c1)[C@@H](CO)N(C(C)=O)CC31CCN(Cc2ccccc2Cl)CC1", "activation": "0.131% (inactive)"}
{"smiles": "CCN(CC)c1ccc([N+](=O)[O-])cc1C(=O)O", "activation": "-0.147% (inactive)"}
{"smiles": "C[C@@H]1CN([C@H](C)CO)C(=O)Cc2cc(NC(=O)Nc3ccc4c(c3)OCO4)ccc2O[C@@H]1CN(C)C(=O)Nc1ccccc1", "activation": "-0.384% (inactive)"}
